HGIII-sPLA2 inh = Blocks human group III sPLA2 activity; 370,000 compounds, 0.56% hits; QFRET BODIPY PC-A2 liposome hydrolysis, fluorescence; inhibition, % at 12.2 µM; Q9NZ20;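 active = inhibition above mean plus 3 SD of compounds lying within the high and low control bounds, cut at about 19% in these data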;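 also: 0% = median of test compound wells and 100% = no enzyme DMSO wells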
DAGLB inhibitor = blocks human DAGLB lipase activity | HEK293T DAGLB membrane lysate, EnzChek fluorogenic substrate | inhibition, % at 5.17 µM | AID 504411 | 340,000 compounds, 0.059% hits; in the data active = inhibition above about 34%;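 also: 0% = enzyme with vehicle and 100% = wells lacking enzyme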
PLC-beta3 inh = inhibitors of human phospholipase C beta3 | Purified PLC-beta3, fluorogenic substrate, fluorescence | inhibition, % at 12.2 µM | 370,000 compounds, 0.18% hits;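 also: 0% = median of compound wells on plate and 100% = full blocker control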
Target sequence (Q01970 whole entry, looked up): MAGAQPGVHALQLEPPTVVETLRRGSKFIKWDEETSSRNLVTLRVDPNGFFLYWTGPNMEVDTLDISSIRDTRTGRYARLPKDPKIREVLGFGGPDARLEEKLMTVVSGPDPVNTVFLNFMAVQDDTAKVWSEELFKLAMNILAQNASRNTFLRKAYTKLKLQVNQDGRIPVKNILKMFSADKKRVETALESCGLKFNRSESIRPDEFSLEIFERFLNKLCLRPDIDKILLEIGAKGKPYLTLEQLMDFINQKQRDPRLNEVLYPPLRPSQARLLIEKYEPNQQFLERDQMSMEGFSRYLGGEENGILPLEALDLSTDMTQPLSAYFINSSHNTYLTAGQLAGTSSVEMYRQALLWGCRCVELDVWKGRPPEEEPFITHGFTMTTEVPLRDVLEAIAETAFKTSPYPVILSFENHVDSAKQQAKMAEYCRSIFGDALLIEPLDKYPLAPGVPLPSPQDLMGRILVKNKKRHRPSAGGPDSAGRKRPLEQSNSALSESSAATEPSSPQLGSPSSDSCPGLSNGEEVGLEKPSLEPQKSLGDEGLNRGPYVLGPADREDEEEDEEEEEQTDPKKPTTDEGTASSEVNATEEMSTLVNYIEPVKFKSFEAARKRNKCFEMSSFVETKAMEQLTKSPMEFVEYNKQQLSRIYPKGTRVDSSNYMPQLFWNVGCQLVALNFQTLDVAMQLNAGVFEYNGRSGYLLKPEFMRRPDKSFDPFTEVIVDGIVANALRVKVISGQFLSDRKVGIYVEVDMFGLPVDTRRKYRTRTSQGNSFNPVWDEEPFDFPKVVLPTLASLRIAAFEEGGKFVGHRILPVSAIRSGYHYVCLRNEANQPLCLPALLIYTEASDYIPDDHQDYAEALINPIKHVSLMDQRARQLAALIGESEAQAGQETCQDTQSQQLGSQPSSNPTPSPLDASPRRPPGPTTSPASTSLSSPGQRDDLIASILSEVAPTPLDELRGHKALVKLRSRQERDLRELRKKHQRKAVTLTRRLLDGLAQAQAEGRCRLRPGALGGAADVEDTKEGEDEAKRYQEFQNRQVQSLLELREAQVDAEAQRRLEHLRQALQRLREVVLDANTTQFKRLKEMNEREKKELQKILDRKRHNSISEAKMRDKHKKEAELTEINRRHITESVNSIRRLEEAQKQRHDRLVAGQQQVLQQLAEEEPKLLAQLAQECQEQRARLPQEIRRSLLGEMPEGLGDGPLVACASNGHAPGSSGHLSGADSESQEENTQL
Tb MetRS inh = Trypanosoma brucei MetRS inhibition. inhibition, % at 11.9 µM. 360,000 compounds, 0.4% hits. purified T. brucei MetRS, ATP depletion, Kinase-Glo luminescence. AID 624268;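 active = inhibition above a per-plate cutoff of the control wells' mean inhibition plus 3 SD, cut at about 5.5% in these data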;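 also: 0% = DMSO wells median and 100% = median of wells with control inhibitor compound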
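System: purified T. brucei MetRS enzyme / Detection: Kinase-Glo luciferase luminescence reporting remaining unconsumed ATP / Medium: HEPES buffer with MgCl2, KCl, DTT, spermine, BSA, pyrophosphatase / Replication: singlicate, one well per compound / Evaluation: percent inhibition relative to median high and low control wells / Schedule: 2 h aminoacylation at 25 °C after 15 min preincubation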
PLC-gamma1 inh = blocks human PLC-gamma1 enzyme activity; purified PLC-gamma1, fluorogenic substrate, fluorescence; P19174; inhibition, % at 12.2 µM; AID 720700; 370,000 compounds, 0.84% hits; in the data active = inhibition above about 9.5%
PLCgamma1 ctr = inhibits human PLC-gamma1 in PLC-beta3 counter-screen; shares compounds with PLC-gamma1 inh; purified PLC-gamma1, fluorogenic substrate, fluorescence; inhibition, % at 12.3 µM; 3,300 compounds, 3.1% hits; AID 743258; in the data active = inhibition above about 9.5%
PLCb3 confirm = human PLC-beta3 inhibition, confirmation; shares compounds with PLC-gamma1 inh; purified PLC-beta3, fluorogenic substrate fluorescence; inhibition, % at 12.3 µM; 3,300 compounds, 1% hits
Active calls of the source: *; i = inactive; x = not tested or not shown. A selection: hits, their analogues and other compounds. The true share with any hit is near 1.9%. Rule as the data show it, unless noted: active = inhibition above about 11%; inactive = the rest.

SMILES	HGIII-sPLA2 inh	DAGLB inhibitor	PLC-beta3 inh	Tb MetRS inh	PLC-gamma1 inh	PLCgamma1 ctr	PLCb3 confirm
COc1cccc(CC(=O)N2CCN(S(=O)(=O)c3ccc(Br)cc3)CC2)c1	-6.2	-0.1	5.2	-0.7	12.1*	-7.6	-5.4
COC(=O)[C@]12C[C@H](CC(=O)N3CCCCC3)C(=O)N(CCC3=CCCCC3)C1=C[C@H](C1CCCC1)O[C@@H]2C	6.5	x	-6.8	x	10.8*	1.2	-1.1
COC(=O)c1ccc(OCCOc2ccccc2)cc1	3.1	-13.5	0.7	-1.4	10.9*	-7.3	-4.1
CCOc1ccccc1C(=O)N/N=C/c1cccc2cccnc12	-8.7	-4.6	7.3	-0.8	14.0*	-6.7	-0.9
CCOc1cccc(N(C(=O)C2COc3ccccc3O2)C(C(=O)NC2CCCCC2)c2ccc(O)cc2)c1 (stereo not given)	-20.9	-2.8	11.0*	-0.4	8.5	-3.2	-0.2
OCC[C@@H]1C[C@@H](O)[C@H](O)[C@]2(CCCO2)O1	7.0	-0.3	5.9	-0.2	11.9*	-8.1	-3.6
O=C(CSc1nnc(-c2ccncc2)o1)Nc1nncs1	2.1	2.0	-13.3	-0.5	-6.8	x	x
C/C(=N\NC(=O)c1nnn(-c2nonc2N)c1CSc1ccc(C)cc1)c1cccs1	12.2	-7.1	0.5	0.9	10.1*	-10.8	-6.3
Cc1cccc(Nc2nnc(SCc3cn4ccsc4n3)s2)c1	-4.9	3.1	0.6	1.4	10.2*	0.9	-1.4
CSc1ccc(S(=O)(=O)Nc2ccc(F)cc2)cc1	-21.0	-1.5	-0.8	-0.4	-2.0	x	x
COc1ccc(-n2c(COc3ccccc3)nnc2SCC(=O)Nc2ccc(OCc3ccccc3)cc2)cc1	4.2	x	0.2	x	9.6*	4.6	-9.3
OC1OC2COC(c3ccccc3)OC2C(O)C1O (stereo not given)	1.8	x	11.3*	x	6.1	-5.3	-3.9
CS/C(=C\[N+](=O)[O-])Nc1ccc(Cl)cc1	-6.5	4.4	1.6	0.2	10.7*	-4.9	-4.2
COC(=O)c1ccc2nc(-c3cccc(Br)c3)c(Cc3cccc(Cl)c3)n2c1	-1.2	x	-31.4	x	-20.7	x	x
O=C(c1cccc(Br)c1)N1CCC(Oc2cccnc2)CC1	-1.4	x	3.5	x	3.7	x	x
NC(c1csc(Nc2ncccn2)n1)c1ccccc1Cl (stereo not given)	7.8	x	10.5	-0.2	11.8*	-8.0	0.2
COc1ccc(CN2CCCC(C(=O)N3CCCC3)C2)c(OC)c1OC (stereo not given)	5.5	x	7.0	-1.8	11.2*	1.3	3.3
O=[N+]([O-])c1cccc(C2=Nn3c(nnc3-c3ccccc3)SC2)c1	-1.8	x	0.9	x	0.7	x	x
CN1CCN(C(=O)/C(=C/c2ccccc2)c2ccccc2)CC1	0.3	-4.3	8.8	0.4	9.8*	-6.3	-1.3
CC1CCN(C(=S)Nc2ccc(SC(F)F)cc2)CC1	18.7	-2.6	4.5	-0.1	11.4*	-0.7	-4.7
CC1CCC2(CC1)CCN(CCCOC(=O)Nc1cccc(C(F)(F)F)c1)C2=O (stereo not given)	0.2	x	-1.7	x	-1.6	x	x
S=C(Nc1ccc(I)cc1)OC1CCC12CCC(c1ccccc1)CC2 (stereo not given)	0.7	x	1.4	x	0.1	x	x
Cc1onc(-c2c(F)cccc2Cl)c1C(=O)N1C=CC(C(F)(F)Cl)=NCC1	-6.8	-0.2	11.1*	-0.5	12.6*	0.5	5.1
Cc1ccc2ncnc(NCCCN3CCOCC3)c2c1	4.3	-1.6	-1.1	0.2	-2.1	x	x
Cc1ccc(NS(=O)(=O)c2ccc(NC(=O)CSc3ccc(Cl)cc3)cc2)c(C)c1	-21.9	-8.4	7.3	0.8	12.8*	-5.3	-4.8
SMILES	HGIII-sPLA2 inh	DAGLB inhibitor	PLC-beta3 inh	Tb MetRS inh	PLC-gamma1 inh	PLCgamma1 ctr	PLCb3 confirm
Cc1cccc(NC(=O)[C@H]2CC(=O)O[C@@H]2c2ccccc2)c1C	5.7	x	0.1	x	0.2	x	x
C=CCn1c(SCC(=O)Nc2ccccc2-c2ccccc2)nnc1-c1ccccc1	-3.2	x	9.8	x	13.2*	-0.9	1.6
O=C(CCS(=O)(=O)c1cccs1)Nc1ccc(C(=O)NCc2ccc(F)cc2)cc1	-19.3	-5.7	9.9	-0.2	9.6*	-9.0	-1.7
CNC(=O)C1CC(=O)N/C(=N/N=C(\C)c2cccs2)S1 (stereo not given)	2.7	0.9	11.5*	-0.3	7.4	-1.4	0.2
Cc1ccc(C2NC(=O)NC(O)(C(F)(F)F)C2C(=O)c2ccccc2)o1 (stereo not given)	1.8	-0.3	-7.6	-1.2	-2.2	x	x
COc1ccc(NC(=O)COC(=O)CC23CC4CC(CC(C4)C2)C3)c([N+](=O)[O-])c1	17.2	-11.0	-0.9	-0.5	1.4	x	x
O=C(O)c1ccc(-n2nnnc2SCc2cccc(Br)c2)cc1	8.7	1.1	-2.9	-0.1	1.0	x	x
COc1ccc(Br)cc1S(=O)(=O)N1CC(C)OC(C)C1 (stereo not given)	6.7	-3.5	11.0*	-0.5	4.5	-5.3	-3.5
Cc1ccc(-n2cc[nH]c2=S)c(C)c1	4.0	x	0.3	-1.1	0.2	x	x
O=C(Nc1ccccc1N1CCCCC1)c1ccc(-c2cccc(Cl)c2)o1	2.9	-12.2	2.0	0.0	12.5*	-117.2	-113.9
CN1CCCCC(NC(=O)COCc2ccccc2)C1=O (stereo not given)	6.1	x	1.9	x	0.4	x	x
CCOC(=O)[C@]12CCCC=C1N(Cc1ccc(Cl)cc1Cl)C(=O)[C@H](CC(=O)N1CCC(c3ccccc3)CC1)C2	1.6	x	1.4	-0.4	1.6	x	x
CCCCCCCCCC(=O)N/N=C/c1ccc(C)s1	5.2	1.2	3.5	0.4	10.2*	-8.1	-7.2
Cc1ccccc1NC(=O)O[C@H]1CC[C@@]23CCCN2C(=O)CCC[C@H]3[C@H]1C	4.5	x	-1.7	x	-2.6	x	x
C=CCNc1nc(Cl)nc(Nc2ccccc2)n1	7.8	-3.1	-2.6	0.2	10.8*	3.4	4.7
CC(C)(C)OC(=O)C[C@H]1C/C=C\C[C@@H](CC(=O)N(CCO)Cc2ccccc2)C(=O)N2CCC[C@H]2COC1=O	-2.3	-2.1	1.9	-1.4	1.6	x	x
O=c1[nH]c(NCCO)nc2c1C1(CCCC1)Cc1ccccc1-2	-25.5	4.3	i	0.3	i	x	x
O=C(NCc1cccnc1)c1ccccc1-c1ccccc1	1.0	-1.2	-0.7	-0.5	-4.5	x	x
